697 NFkB inh: inhibitors of the PMA/ionomycin-induced NF-kB reporter in 697 B cells. 697 B-cell NF-kB luciferase reporter, 16 h. inhibition, % at 4 µM. 330,000 tested, 0.33% active; in the data active = inhibition above about 35%
CHOP UPR activ: activators of apoptotic arm of unfolded protein response (CHOP); CHO-CHOP luciferase reporter, UPR activation, luminescence; percent of tunicamycin response over DMSO baseline; activation, % at 10 µM; 330,000 tested, 0.34% active; AID 449763;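 active = at 10 µM dose, activation of 40% or more, normalized to positive control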;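 also: 100% = tunicamycin at 10 µg/mL and 0% = DMSO alone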
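Dosing – one dose, 10 µM in 0.5% DMSO · System – CHO-CHOP cells, stable luciferase reporter of PERK-eIF2a-CHOP signalling · Input – 500 cells/well · Control set – tunicamycin 10 µg/mL final as positive, DMSO-only wells as negative · Timing – 6 h compound treatment, 37 °C · Measure – % activation vs tunicamycin · Technique – luminescence read with Steady-Glo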
Jurkat NFkB inh: lowers PMA/ionomycin-induced NF-kB signal in Jurkat cells. inhibition, % at 4 µM. PMA/ionomycin-induced NF-kB luciferase reporter, luminescence. 330,000 tested, 0.53% active; in the data active = inhibition above about 50%
CHOP inh: inhibitors of CHOP induction in ER stress response | 220,000 tested, 3.8% active | AID 2732 | inhibition, % at 10 µM | CHO-K1 CHOP-promoter luciferase, tunicamycin-induced, 15-18 h;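 active = compounds that reduced the stress-induced luciferase reporter signal by more than about 70% of percent inhibition, limit read from the data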;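 also: 0% = tunicamycin plus vehicle and 100% = wells without tunicamycin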
XBP1 UPR activ: activators of adaptive arm of unfolded protein response (XBP1); CHO-XBP1 luciferase reporter, IRE1-XBP1 UPR activation, luminescence; percent of tunicamycin response, DMSO as zero; AID 463104; activation, % at 20 µM; 330,000 tested, 0.33% active;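 active = versus positive control, 20 µM dose yields 30% or more activation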;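 also: 100% = tunicamycin at 10 µg/mL and 0% = DMSO only wells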
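Material: CHO-XBP1 cells stably carrying IRE1-XBP1-driven luciferase reporter / Amount: 1000 cells per well / Compound: 20 µM, 1% DMSO / Times: 6 h treatment, 37 °C / Detection: luciferase luminescence / Measure: % activation of reporter signal versus tunicamycin and DMSO controls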
Numbers without * were called inactive; · = not tested or not shown. The entries come from a sample that favours hits as a whole.

SMILES | 697 NFkB inh | CHOP UPR activ | Jurkat NFkB inh | CHOP inh | XBP1 UPR activ
COC[C@H]1OC(=O)c2coc3c2[C@@]1(C)C1=C(C3=O)C2CCC(=O)[C@@]2(C)C[C@H]1OC(C)=O (some centres not stated) | · | · | · | -10.8 | ·
O=c1[nH]c(=O)n(CC2CCCO2)c(O)c1/C=C1\C=Nc2ccccc21 (configuration not stated) | -1.8 | 0.0 | -5.2 | 2.0 | 1.3
O=c1[nH]c(=O)n(Cc2ccccc2)c(O)c1/C=C1\C=Nc2ccccc21 | -0.7 | -3.4 | -2.4 | 83.0* | 12.0
Ic1ccccc1CNC1C2CCN(CC2)C1C(c1ccccc1)c1ccccc1 (configuration not stated) | · | · | · | 15.0 | ·
Nc1c(C(=O)NCCN2CCOCC2)c2nc3ccccc3nc2n1Cc1ccccc1 | 1.7 | 0.0 | -3.7 | 34.1 | -5.1
Cc1ccc(OP(=O)(NC(C)c2ccccc2)Oc2ccc(C)cc2)cc1 (configuration not stated) | -12.4 | -0.6 | -4.0 | 77.4* | -2.0
NC(=O)CN1CC(O)CC1=O (configuration not stated) | · | · | · | 14.1 | ·
CN1CCC23CCCC[C@H]2C1Cc1ccc(O)cc13 (some centres not stated) | · | · | · | 15.9 | ·
c1ccc2c(CN3CCCCCC3)c[nH]c2c1 | -9.4 | 7.5 | 0.3 | -23.1 | 12.0
C=CCc1cc(C=C2C(=O)NC(=O)NC2=O)cc(OC)c1OCc1ccc(C(=O)O)cc1 | 25.4 | -0.3 | -10.0 | 0.9 | -6.4
CC(C)CCNC(=O)c1c(N)n(CC2CCCO2)c2nc3ccccc3nc12 (configuration not stated) | 11.5 | 1.2 | 4.1 | 76.1* | 0.7
O=C1NC(=O)N(Cc2ccc(F)cc2)C(=O)/C1=C\C=C\c1ccco1 | -5.6 | -1.5 | -2.2 | 0.0 | -1.4
O=C1NC(=O)C(=Cc2ccc(-c3ccccc3[N+](=O)[O-])o2)C(=O)N1 | -4.6 | -0.1 | 4.1 | 95.3* | -2.7
COc1ccc(N=Cc2c(O)n(Cc3cccs3)c(=O)[nH]c2=O)cc1 | -11.1 | 1.4 | -7.3 | 81.4* | 2.8
COc1cccc(/C=C2\N=C(c3cncc(Br)c3)OC2=O)c1 | 1.3 | 0.6 | -8.2 | 85.2* | 0.5
CC(C)CCCn1c(O)c(/C=C2/C=CC=N2)c(=O)[nH]c1=O | 1.3 | 0.9 | 8.3 | 85.1* | 3.0
C/C=C1/C[N+]2(C)CCC34C(=C(C=O)[C@H]1C[C@@H]32)Nc1ccccc14 (some centres not stated) | -12.3 | 0.7 | -0.9 | · | -5.6
O=C1NC(=S)N(c2ccccc2F)C(=O)/C1=C\c1cccs1 | -9.9 | 4.1 | 1.2 | 83.5* | -6.6
Cc1cc2c(C(F)(F)F)cc(=O)oc2c2c1NCCC2 | -5.4 | 2.1 | 0.4 | 56.1 | -0.9
O=c1[nH]c(=O)n(CCC2=CCCCC2)c(O)c1/C=N/Nc1ccccc1 | 12.2 | 1.8 | 8.8 | 61.3 | -0.9
Brc1ccc(CN2CCNCC2)s1 | 15.2 | -3.0 | 5.0 | 70.8* | -2.9
O=C(O)c1ccc2c(c1)C1C(Cl)C(Sc3ccccc3[N+](=O)[O-])CC1C(c1cccc([N+](=O)[O-])c1)N2 (configuration not stated) | · | · | · | 81.2* | ·
Cc1cc(O)c(CN2CCN(c3ccccc3)CC2)cc1C | -0.1 | 0.1 | -17.8 | 82.1* | -4.3
CCOc1ccc(N=Cc2c(O)n(CCc3ccc(OC)c(OC)c3)c(=O)[nH]c2=O)cc1 | -54.1 | 1.2 | 7.3 | 89.9* | -6.0
C[C@]12CC[C@H]3[C@@H](CCC4C[C@H](O)CC[C@@]43C)[C@@H]1CC[C@@H]2O (some centres not stated) | · | · | · | -8.6 | ·
SMILES | 697 NFkB inh | CHOP UPR activ | Jurkat NFkB inh | CHOP inh | XBP1 UPR activ
O=C1NC(=S)NC(=O)C1=Cc1cccc2cc3ccccc3cc12 | · | · | · | 107.8* | ·
Cc1ccccc1N1C(=O)NC(=O)/C(=C\c2cc(Br)c(N3CCOCC3)o2)C1=O | -25.6 | 17.8 | 10.7 | 72.3* | 3.3
CCN1C[C@]2(OC(=O)c3ccccc3NC(C)=O)CCC(OC)C34C5C[C@H]6C(OC)[C@]5(O)[C@](O)(C[C@@H]6OC)C(C[C@@H]32)[C@H]14 (some centres not stated) | 11.0 | 0.0 | -13.7 | · | 2.5
N[C@@H](Cn1ccc(=O)[nH]c1=O)C(=O)O | · | · | · | -12.3 | ·
NC(=O)Nc1ccc(C(=O)OCC(=O)Nc2ccc(Cl)cc2C(=O)c2ccccc2)cc1 | 0.4 | -0.2 | 9.7 | 76.5* | 1.3
CCCCCn1c(=O)c(C(=O)Nc2ccccn2)c(O)c2ccccc21 | -30.6 | 15.2 | 10.1 | · | -1.8
C=CCn1c(O)c(C=Nc2ccc(N(CC)CC)cc2)c(=O)[nH]c1=O | 14.9 | -0.1 | 18.8 | 70.7* | 1.5

Source: PubChem BioAssay
